Converted amounts (≈) assume the structure as drawn.
Assays:
[1] = Critical micelle concentration in aqueous triethanalamine at pH 8.0 to 9.5 by fluorescence spectra measurement; settings: buffer
Neisseria gonorrhoeae = experiment: Antibacterial activity against Neisseria gonorrhoeae ATCC 31426 after 4 days by broth microdilution method; format: functional; settings: ATCC 31426, 96 h
How it was run: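 Strain ATCC 31426 from chocolate agar (1% hemoglobin) colonies, grown 4 d in GC broth at 37 °C in an anaerobic jar with CO2 generator. Cells taken up in buffered saline gelatin and allowed to settle 4 h. Broth microdilution over 6.25 mg/mL down to 0.55 µg/mL. Plates incubated 4 d at 37 °C, in triplicate. MIC is the lowest concentration giving prominent visible decrease in turbidity; ±1 twofold dilution.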

Candida albicans = experiment: Antifungal activity against Candida albicans; format: functional
How it was run: (§1)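 Whole-cell growth-inhibition assays against L. plantarum or C. albicans, compounds added from aqueous triethanolamine stocks. Activity expressed as MIC99, the concentration giving complete inhibition of growth. Error ±1 twofold dilution.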

[2] = Critical micelle concentration in aqueous triethanalamine using drop shape analysis by surface tension measurement; format: physicochemical; settings: buffer
How it was run: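 Surface tension from pendent drops on an 18-gauge needle in triethanolamine/water 0.9% (wt/vol), with solution pH 8.0–9.5. Drop kept in a cuvette holding aqueous triethanolamine to maintain humidity, and camera magnification calibrated from needle tip width. CMC from the break in surface tension versus log concentration.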

[3] = test system: Human immunodeficiency virus 1; experiment: Antiviral activity against HIV1 3B with X4 trophism infected in human HeLa cells after 2 hrs by beta-galactosidase reporter gene assay; format: functional, organism-based; settings: Human immunodeficiency virus 1, 3B
How it was run: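 CD4+, LTR-driven β-galactosidase HeLa cells exposed 2 h to HIV-1 IIIB plus serial compound dilutions. Virus and compound then washed out and cells cultured 48 h in RPMI 1640/10% FBS at 37 °C, 5% CO2. Lysate β-galactosidase measured by chemiluminescence, with virus-only wells as 100% infection. EC50 by linear regression; SD ±10%.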

[4] = Cytotoxicity against human epithelial cells by MTT assay; format: cell-based; settings: Epithelial cell
How it was run: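 Same HeLa cells and same conditions as the infection assay, on a separate plate without virus. Viability measured by MTT reduction. EC50 by linear regression; SD ±10%.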

[5] = Ratio of EC50 for human HeLa cells to EC50 for HIV1 3B infected in human HeLa cells
[6] = test system: Lactiplantibacillus plantarum; experiment: Antibacterial activity against Lactobacillus plantarum; format: functional
How it was run: as §1

[7] = Slope of log critical micelle concentration versus chain length n in aqueous potassium hydroxide by conductivity measurement; settings: buffer
[8] = Critical micelle concentration in aqueous potassium hydroxide by conductivity measurement; format: physicochemical; settings: buffer
How it was run: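 Measured in potassium hydroxide solutions at high pH so that only the trianion is present. Solutions stirred during conductivity measurement. CMC taken by least-squares fits of the linear portions of conductivity-versus-concentration plots on either side of the break.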

[9] = Solubility of compound in triethanolamine solution; format: physicochemical
[10] = Safety ratio of critical micelle concentration in aqueous triethanalamine at pH 7.4 to MIC99 for Candida albicans; format: toxicity; settings: aqueous triethanolamine
[11] = Critical micelle concentration in aqueous triethanalamine at pH 6.4 by fluorescence spectra measurement; format: physicochemical
How it was run: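 Measured in triethanolamine/water 0.9% (wt/vol) with pH adjusted to 7.4 or 6.4, using pyrene as micelle probe. Mixtures shaken at least 24 h. Excitation 334 nm, bandpasses 5/2.5 nm. CMC from emission intensities of the I1 (373 nm) and I3 (384 nm) peaks.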

[12] = Solubility of compound in phosphate buffer at pH 7.2; format: physicochemical
[13] = Safety ratio of critical micelle concentration in aqueous potassium hydroxide to MIC99 for Candida albicans; format: toxicity; settings: buffer
[14] = Safety index, ratio of EC50 for human epithelial cells to MIC99 for Candida albicans; format: toxicity, cell-based, Epithelial cell

Row | SMILES | CMC [1] | MIC99 (Neisseria gonorrhoeae) | MIC99 (Candida albicans) | CMC [2] | EC50 [3] | slope of logCMC vs n [7] | CMC [8] | solubility [9] | CMC [11] | solubility [12] | EC50 [4] | Ratio EC50 [5] | MIC99 [6] | selectivity ratio [10] | Ratio [13] | selectivity ratio [14]
1 | CCCCCCCCCCCCCCCCOC(=O)NC(CCC(=O)O)(CCC(=O)O)CCC(=O)O | 6400 µM | 280 µM (≈ 144 µg/mL) | 47 µM (≈ 24.2 µg/mL) | 6800 µM | 170 µM |  |  |  |  |  | 440 µM | 2.6 | 6000 µM (≈ 3090 µg/mL) |  |  | 
2 | CCCCCCCCCCCCCCNC(=O)NC(CCC(=O)O)(CCC(=O)O)CCC(=O)O |  | 12000 µM (≈ 5840 µg/mL) | 1600 µM (≈ 779 µg/mL) |  | 270 µM | -0.3 | 8400 µM |  |  |  |  | 1.1 | 6400 µM (≈ 3110 µg/mL) |  |  | 
3 | CCCCCCCCCCCCCCCCCCCCCCOC(=O)NC(CCC(=O)O)(CCC(=O)O)CCC(=O)O | 330 µM | 120 µM (≈ 72 µg/mL) | 1300 µM (≈ 780 µg/mL) | 320 µM | 110 µM |  |  |  |  |  | 360 µM | 3.3 | 1300 µM (≈ 780 µg/mL) |  |  | 
4 | CCCCCCCCCCCCCCCCCCCCOC(=O)NC(CCC(=O)O)(CCC(=O)O)CCC(=O)O | 800 µM | 120 µM (≈ 68.6 µg/mL) | 1400 µM (≈ 801 µg/mL) | 500 µM | 130 µM |  |  |  |  |  | 280 µM | 2.2 | 1400 µM (≈ 801 µg/mL) |  |  | 
5 | CCCCCCCCCCCCCCOC(=O)NC(CCC(=O)O)(CCC(=O)O)CCC(=O)O |  | 580 µM (≈ 283 µg/mL) | 1600 µM (≈ 780 µg/mL) |  | 370 µM |  |  |  |  |  | 620 µM | 1.7 | 6400 µM (≈ 3120 µg/mL) |  |  | 
6 | CCCCCCCCCCCCCCCCCCCCNC(=O)NC(CCC(=O)O)(CCC(=O)O)CCC(=O)O | 1300 µM | 120 µM (≈ 68.5 µg/mL) | 2800 µM (≈ 1600 µg/mL) | 1400 µM | 130 µM | -0.3 | 120 µM |  |  |  | 210 µM | 1.6 | 1400 µM (≈ 799 µg/mL) |  |  | 
7 | CCCCCCCCCCCCCCCCCCCCCCNC(=O)NC(CCC(=O)O)(CCC(=O)O)CCC(=O)O | 400 µM | 120 µM (≈ 71.9 µg/mL) | 2700 µM (≈ 1620 µg/mL) | 340 µM | 120 µM | -0.3 | 40 µM |  |  |  | 260 µM | 2.2 | 940 µM (≈ 563 µg/mL) |  |  | 

Now from value to compound, other results behind:

Row | CMC [1] | MIC99 (Neisseria gonorrhoeae) | MIC99 (Candida albicans) | CMC [2] | EC50 [3] | slope of logCMC vs n [7] | CMC [8] | solubility [9] | CMC [11] | solubility [12] | SMILES | EC50 [4] | Ratio EC50 [5] | MIC99 [6] | selectivity ratio [10] | Ratio [13] | selectivity ratio [14]
8 | 11000 µM | 2700 µM (≈ 1390 µg/mL) | 280 µM (≈ 144 µg/mL) | 11000 µM |  | -0.175 | 71 µM |  |  |  | CCCCCCCCCCCCCCCCCC(=O)NC(CCC(=O)O)(CCC(=O)O)CCC(=O)O |  |  | 540 µM (≈ 277 µg/mL) |  |  | 
9 | 1500 µM | 120 µM (≈ 68.4 µg/mL) | 7.7 µM (≈ 4.39 µg/mL) | 2000 µM | 130 µM | -0.175 | 13 µM | > 22000 µM | 150 µM | 79 µM (≈ 45 µg/mL) | CCCCCCCCCCCCCCCCCCCCCC(=O)NC(CCC(=O)O)(CCC(=O)O)CCC(=O)O | 250 µM |  | 490 µM (≈ 279 µg/mL) | 52 | 1.7 | 32
10 | 3200 µM | 130 µM (≈ 70.4 µg/mL) | 16 µM (≈ 8.67 µg/mL) | 3000 µM | 170 µM | -0.175 | 34 µM |  |  |  | CCCCCCCCCCCCCCCCCCCC(=O)NC(CCC(=O)O)(CCC(=O)O)CCC(=O)O | 340 µM |  | 520 µM (≈ 282 µg/mL) | 10 | 2 | 21
11 | 2700 µM | 65 µM (≈ 35.3 µg/mL) | 180 µM (≈ 97.9 µg/mL) | 2800 µM | 130 µM |  |  |  |  |  | CCCCCCCCCCCCCCCCCCOC(=O)NC(CCC(=O)O)(CCC(=O)O)CCC(=O)O | 350 µM | 2.7 | 1400 µM (≈ 761 µg/mL) |  |  | 
12 |  | 12000 µM (≈ 5490 µg/mL) | 610 µM (≈ 279 µg/mL) |  | 740 µM | -0.175 | 3500 µM |  |  |  | CCCCCCCCCCCCCC(=O)NC(CCC(=O)O)(CCC(=O)O)CCC(=O)O | 300 µM |  | 610 µM (≈ 279 µg/mL) |  |  | 
13 | 7100 µM | 2800 µM (≈ 1440 µg/mL) | 47 µM (≈ 24.2 µg/mL) | 4900 µM | 180 µM | -0.3 | 2300 µM |  | 480 µM |  | CCCCCCCCCCCCCCCCNC(=O)NC(CCC(=O)O)(CCC(=O)O)CCC(=O)O | 350 µM | 1.9 | 6000 µM (≈ 3090 µg/mL) | 83 | 49 | 7
14 | 18000 µM | 12000 µM (≈ 5830 µg/mL) | 290 µM (≈ 141 µg/mL) | 17000 µM | 230 µM | -0.175 | 1500 µM |  |  | 6900 µM (≈ 3350 µg/mL) | CCCCCCCCCCCCCCCC(=O)NC(CCC(=O)O)(CCC(=O)O)CCC(=O)O | 940 µM | 4 | 570 µM (≈ 277 µg/mL) |  |  | 
15 | 2300 µM | 130 µM (≈ 70.6 µg/mL) | 1400 µM (≈ 760 µg/mL) | 2200 µM | 240 µM | -0.3 | 330 µM |  |  |  | CCCCCCCCCCCCCCCCCCNC(=O)NC(CCC(=O)O)(CCC(=O)O)CCC(=O)O | 280 µM | 1.2 | 1400 µM (≈ 760 µg/mL) |  |  | 

— ChEMBL document CHEMBL1153411, “Comparing anti-HIV, antibacterial, antifungal, micellar, and cytotoxic properties of tricarboxylato dendritic amphiphiles” (Bioorg Med Chem, 2009)
